In the library only some 2.4% were active in any assay of this set; here they are far more common.
APOBEC3G inh = APOBEC3G (human) deaminase inhibition; Q9HC16; recombinant A3G, ssDNA deamination FAM/TAMRA fluorescence; inhibition, % at 20 µM; actives 0.28% (n = 330,000); AID 493012;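 active = inhibition of at least 40% at 20 µM, with no more than 30% in the related APOBEC3A deaminase screen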;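 note: plate controls were DMSO wells with A3G for no effect and wells lacking A3G enzyme for full effect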
APOBEC3A inh = human APOBEC3A DNA deaminase inhibition | P31941 | actives 0.41% (n = 330,000) | inhibition, % at 20 µM | recombinant A3A, FAM/TAMRA ssDNA deamination fluorescence;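 active = at least 40% inhibition at 20 µM here, with at most 30% in a related deaminase screen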;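 note: plate controls were A3A with DMSO for no effect and wells lacking A3A enzyme for full effect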
HKDC1 inhibitor = inhibitors of human hexokinase HKDC1 | AID 493160 | Q2TB90 | inhibition, % at 20 µM | actives 0.16% (n = 340,000) | recombinant HKDC1, G6PDH/diaphorase resazurin coupled fluorescence;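 active = inhibition above about 35% when tested at 20 µM, limit read from the data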;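 note: plate controls were DMSO wells with enzyme for no effect and DMSO wells lacking enzyme for full effect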
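Test system: recombinant HKDC1 (HK5) hexokinase enzyme, produced in-house / Doses: 20 µM test compound, 1% DMSO / Timing: 90 min, room temperature / Detection: G6PDH/diaphorase-coupled fluorescence, 1 mM NADP, 100 µM resazurin, 525/613 nm / Control set: DMSO wells with and without enzyme mix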
UBC9 SUMO inh = inhibitors of human SUMOylation (UBC9); inhibition, % at 35 µM; actives 0.36% (n = 290,000); P63279; HTRF SUMOylation assay, SAE1/SAE2 + UBC9, in vitro; AID 2006; in the data active = inhibition above about 50%, passing the limit was not always enough
PfG6PD inh = PfG6PD (Plasmodium falciparum) enzyme inhibition | PfGluPho enzyme, NADPH resazurin-diaphorase fluorescence | inhibition, % at 20 µM | AID 504690 | actives 0.78% (n = 350,000);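 active = inhibition reaching at least a set limit at 20 µM in the primary screen, cut at about 59% in these data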;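 note: 0% = DMSO wells with substrate and 100% = DMSO wells lacking glucose-6-phosphate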
M18AAP inhibitor = PfM18AAP enzyme inhibition | recombinant PfM18AAP, H-Glu-NHMec fluorogenic cleavage | inhibition, % at 7.35 µM | actives 1.2% (n = 290,000);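 active = inhibition above the campaign mean inhibition over all tested compounds plus 3 SD, cut at about 28% in these data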;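 note: 0% = plate median of test compound wells and 100% = 2 mM ZnCl2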
PfG6PD confirm = PfG6PD inhibition, single-dose confirmed | actives 34% (n = 2,400) | recombinant PfGluPho, NADPH-diaphorase-resazurin fluorescence | inhibition, % at 20 µM | shares compounds with PfG6PD inh;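 active = inhibition of at least 50% at 20 µM in any single replicate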;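 note: 0% = DMSO with substrate and 100% = DMSO lacking glucose-6-phosphate substrate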
Diaph ctr 10uM = diaphorase inhibition or oxidation at 10 uM NADPH | shares compounds with PfG6PD inh | diaphorase-coupled resazurin reduction, fluorescence, NADPH 10 uM | inhibition, % at 20 µM | actives 39% (n = 820);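 active = average inhibition reaching 50% or more with the compound at 20 µM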;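 note: resorufin red fluorescence formed as diaphorase reduces resazurin using NADPH; 0% = DMSO with enzyme and 100% = DMSO without enzyme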
Diaphorase 30uM = counter-screen for P. falciparum G6PD inhibitors: diaphorase inhibitors, oxidizers; inhibition, % at 20 µM; Diaphorase/resazurin coupled assay, resorufin fluorescence, 30 uM NADPH; actives 29% (n = 820); AID 504863; shares compounds with PfG6PD inh;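 active = inhibition averaging 50% or more, tested at 20 µM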;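 note: 0% = DMSO with enzyme and 100% = DMSO wells lacking diaphorase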
Starred values were filed as active, the others as inactive; x = no result shown.

SMILES	APOBEC3G inh	APOBEC3A inh	HKDC1 inhibitor	UBC9 SUMO inh	PfG6PD inh	M18AAP inhibitor	PfG6PD confirm	others
COCCN(Cc1nc2ccccc2c(=O)[nH]1)C(=O)COc1c(C)cc(Cl)cc1C	-8	0	3	x	72*	x	35
Cc1ccc(-c2cc(C(=O)N3CCN(c4ncccn4)CC3)c3cc(Br)ccc3n2)o1	-3	4	3	1	62*	6	-11
CCOC(=O)N1CCC(NC(=O)C2CCCN(Cc3nc(-c4ccc(CC)cc4)oc3C)C2)CC1 (stereo unspecified)	-7	-6	-2	4	-10	-2	x
CC(=O)OC(C)(C)C1Cc2cc3ccc(=O)oc3cc2O1 (stereo unspecified)	50	62	4	-3	-4	-4	x
COc1ccc(S(=O)(=O)Nc2cccc3ccc(O)cc23)cc1	-1	1	-1	x	4	x	x
CC(C)NC(=S)N=Nc1c(O)[nH]c2ccc([N+](=O)[O-])cc12	-13	-2	11	-26	18	11	x
O=C(CSc1ncn[nH]1)Nc1ccccc1Sc1ccc(Cl)cc1	-9	-2	-2	14	110*	4	68*	Diaph ctr 10uM=59*;Diaphorase 30uM=57*
O=C(NC1CCCC1)c1cc(Cl)ccc1[N+](=O)[O-]	-4	-2	-8	-5	-14	-4	x
CCN(CC)c1ccc(/C=N/N=C(c2ccccc2)c2ccccc2)c(O)c1	-9	-4	-4	-3	-4	-2	x
Cc1ccc(S(=O)(=O)N(C)C)cc1NC(=O)COc1cccc(-n2cnnn2)c1	-7	-4	-3	x	-10	x	x
N#Cc1c(N)n(CCCN2CCOCC2)c2nc3ccccc3nc12	1	0	7	31	1	0	x
CCNc1nc(NCC)nc(N/N=C/c2ccc(OC)cc2)n1	-1	3	-8	27	-5	-2	x
C/C(=N\Nc1cccc(Cl)c1)c1ccncc1	-3	-7	1	-3	78*	7	33
FC(F)(F)c1cccc(-c2nc3nc(Cl)c(Cl)nc3[nH]2)c1	-10	-5	1	32	102*	-8	76*	Diaph ctr 10uM=77*;Diaphorase 30uM=57*
COc1cccc(N2CCN(C(=O)C3C4C=CC5(CN(Cc6ccccc6Cl)C(=O)C35)O4)CC2)c1 (stereo unspecified)	-6	-3	-4	13	13	8	x
Cc1ccc(-c2c(C(=O)N/N=C/c3cccs3)nnn2-c2nonc2N)cc1	-2	2	3	-3	81*	0	69*	Diaph ctr 10uM=61*;Diaphorase 30uM=48
O=[N+]([O-])c1ccc(Cc2ccncc2)cc1	-7	-3	-3	0	-19	-1	x
Cc1cc(C)n(Cc2ccc(Cl)cc2Cl)c(=O)c1S(=O)(=O)c1ccccc1	0	2	6	0	71*	-3	21
CN(C)S(=O)(=O)c1cccc(NC(=S)Nc2ccc3cn[nH]c3c2)c1	-3	3	4	25	4	15	x
Cc1c(NC(=O)CN2CCC(C(N)=O)CC2)cccc1[N+](=O)[O-]	0	5	-12	-2	6	2	x
O=C(COc1cccc2ccccc12)Nc1ccc(Cl)cc1C(=O)O	x	x	20	15	75*	4	64*	Diaph ctr 10uM=60*;Diaphorase 30uM=48
C=CCc1cccc(/C=N/NC(=O)c2ccccc2OC)c1O	-8	-2	-8	-11	79*	30*	30
Nc1ccc(C(=O)OCc2nc3cc4ccccc4cc3[nH]2)cc1	-8	-5	-6	2	63*	3	27
NNC(=O)CSc1cccc2cccnc12	-6	0	-10	-10	4	15	x
CC(CCc1ccccc1)NC(=O)CN1CCN(c2ccc(O)cc2)CC1 (stereo unspecified)	18	4	0	-4	66*	8	3
O=C(NCCN1CCN(c2ccccc2)CC1)c1ccc2c(c1)[nH]c(=S)n1c3ccccc3nc21	-5	0	-6	29	5	6	x
Cc1noc(C)c1CSCC(=O)Nc1nc(-c2ccc(F)c(F)c2)cs1	3	3	7	x	17	x	x
O=c1c2ccccc2c(/C=N/n2cnnc2)c(O)n1-c1ccccc1F	-6	-3	-8	23	14	x	x
